Screens (PubChem)
This is a sample that favours compounds with a hit; in the whole collection about 2.3% have one here.
Rpn11 inh – Rpn11 (human) deubiquitinase inhibition. O00487. human 26S proteasome, Ub4-pepOG fluorescence polarization; 20S core pre-blocked with epoxomicin. inhibition, % at 20 µM. 360,000 compounds, 0.59% hits. AID 588493;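 active = inhibition at 20 µM, scaled to each plate's controls, above about 33%, limit read from the data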
STEP block – blocks human striatal-enriched tyrosine phosphatase. P54829. recombinant STEP, OMFP fluorogenic substrate, fluorescence. inhibition, % at 20 µM. 360,000 compounds, 0.25% hits;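 active = inhibition at 20 µM, scaled per plate between control wells, above about 37%, limit read from the data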;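 also: 0% = DMSO with enzyme and substrate and 100% = substrate only without enzyme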
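System: STEP phosphatase, cell-free reaction; Buffer or medium: Bis-Tris pH 6.0 buffer with DTT, detergent; Incubation: 20 min at room temperature, dark; Measured by: fluorescence, 480/540 nm.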
SUMO1 PPI mod – alters human SUMO1 binding to SIM partners; SUMO1 binding to a labelled peptide, TR-FRET, 1 h; inhibition, % at 20 µM; P63165; 360,000 compounds, 0.33% hits; AID 602429; in the data active = inhibition above about 37%
Scp-1 inhibitor – blocks human Scp-1 phosphatase activity. Recombinant Scp1, phosphopeptide, malachite green phosphate absorbance. inhibition, % at 20 µM. 340,000 compounds, 0.88% hits. AID 493091;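 active = inhibition above about 50% at 20 µM, limit read from the data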;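 also: plate controls were DMSO wells with enzyme for no effect and wells lacking enzyme for full effect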
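Times: enzyme reaction 45 min at room temperature, colour 5 min, stabilisation 30 min. Material: SCP-1 catalytic fragment, aa 76-261. Medium: Acidic Tris acetate buffer with magnesium and detergent. Signal: colorimetric free-phosphate detection, absorbance 630 nm. Read-out basis: % inhibition of SCP-1 phosphate liberation. Reagent: Phosphorylated 17-residue peptide substrate.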
DNMT1 block – inhibitors of human DNMT1. inhibition (reported as % activation of signal), % at 10 µM. 360,000 compounds, 0.83% hits. DNMT1 molecular beacon, Hinp1I cleavage, fluorescence. P26358. AID 588458; in the data active = inhibition above about 50%
LMPTP block – LMPTP (human) inhibition; AID 651560; inhibition, % at 20 µM; recombinant LMPTP-A, OMFP fluorogenic substrate, fluorescence intensity; P24666; 360,000 compounds, 0.22% hits;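 active = compounds that cut the enzyme signal by at least half of the control window in the single-dose screen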;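 also: plate controls were DMSO wells with enzyme plus substrate for no effect and substrate without enzyme for full effect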
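Test system: LMPTP-A phosphatase enzyme. Amount: LMPTP-A at 0.625 nM final in the reaction. Reagent: OMFP substrate, 400 µM final. Times: 50 min at room temperature. Signal: endpoint fluorescence intensity from OMFP dephosphorylation. Read-out basis: % inhibition. Benchmarks: no-enzyme and uninhibited controls.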
Rpn11 inh conf – Rpn11 inhibition confirmation, single concentration | shares compounds with Rpn11 inh | AID 602318 | inhibition, % at 20 µM | purified human 26S proteasome, Ub4-pepOG fluorescence polarization; proteasome pretreated with epoxomicin | 1,900 compounds, 29% hits
MMP-2 inh – blocks human MMP-2, flagging nonselective RPN11 hits; recombinant MMP-2, FRET peptide cleavage fluorescence; 1,900 compounds, 4% hits; shares compounds with Rpn11 inh; inhibition, % at 20 µM;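 also: human MMP-2 activated beforehand with APMA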
Thrombin inh – thrombin (bovine) inhibition counter-screen; bovine thrombin cleavage of Ub4-pepOG, fluorescence polarization; 1,900 compounds, 13% hits; AID 602333; shares compounds with Rpn11 inh; inhibition, % at 20 µM;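 active = mean inhibition at least 40% at 20 µM, or signal 3 deviations below plate average, so some actives read negative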;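 also: plate controls were thrombin with DMSO for no effect and buffer wells lacking thrombin for full effect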
Target sequence (P00735 whole entry, looked up): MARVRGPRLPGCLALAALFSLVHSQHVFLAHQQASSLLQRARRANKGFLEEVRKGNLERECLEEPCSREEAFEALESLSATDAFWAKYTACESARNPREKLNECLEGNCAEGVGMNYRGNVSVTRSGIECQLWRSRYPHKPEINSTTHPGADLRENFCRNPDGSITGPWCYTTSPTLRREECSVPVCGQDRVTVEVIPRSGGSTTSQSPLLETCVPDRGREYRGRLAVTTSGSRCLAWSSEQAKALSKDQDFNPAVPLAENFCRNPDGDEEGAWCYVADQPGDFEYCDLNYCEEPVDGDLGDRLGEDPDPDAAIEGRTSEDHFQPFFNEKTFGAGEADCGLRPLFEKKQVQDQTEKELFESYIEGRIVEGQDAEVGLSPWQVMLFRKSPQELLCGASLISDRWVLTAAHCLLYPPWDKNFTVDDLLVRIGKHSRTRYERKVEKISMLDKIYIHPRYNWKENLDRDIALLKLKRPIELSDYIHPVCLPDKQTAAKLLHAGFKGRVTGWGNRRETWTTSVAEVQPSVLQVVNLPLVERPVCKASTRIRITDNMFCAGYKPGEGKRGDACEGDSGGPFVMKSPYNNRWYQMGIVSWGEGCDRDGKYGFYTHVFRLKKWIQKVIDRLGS
* marks the source's active call; other numbers are inactive results; · = no result shown; + = active, no number. Rule as the data show it, unless noted: active = inhibition above about 40%; inactive = the rest.

SMILES	Rpn11 inh	STEP block	SUMO1 PPI mod	Scp-1 inhibitor	DNMT1 block	LMPTP block	Rpn11 inh conf	MMP-2 inh	Thrombin inh
Cc1ccc2[nH]c(O)c(N=Nc3nc4ccccc4s3)c2c1	10	3	-17	29	2	11	·	·	·
Cc1cc(C)c2nc(NNC(=O)c3cc(=O)c4ccccc4o3)sc2c1	47*	2	-5	3	-23	3	34	-18	9
COc1ccc(-c2ccc3c(c2)O/C(=C\c2ccsc2)C3=O)cn1	39*	1	3	6	-9	2	-1	-11	-16
CC(C)c1cccc(-c2ccc3c(c2)S(=O)(=O)c2cccc(C(=O)O)c2C3=O)c1	3	1	-9	-4	6	0	·	·	·
CC(/C=C/c1ccc(N(C)C)cc1)=N/N=C1/NC(=O)CC(C(=O)Nc2ccc(Cl)cc2)S1 (centres undefined)	65*	-3	-5	2	-31	4	89*	23	87*
O=C(/C(=C(\[O-])c1ccccc1)[n+]1ccc2ccccc2c1)c1ccccc1	43*	-4	-6	-4	-13	2	-34	-47	-38
CCOP(=O)(c1ccccc1)c1nc(-c2ccc(F)cc2)oc1N1CCCCC1 (centres undefined)	126*	0	2	2	-4	-1	-6	-20	-16
CCCCn1nnnc1C(c1ccccc1)N1CCN(c2ccc(F)cc2)CC1 (centres undefined)	·	·	1	·	·	2	·	·	·
Cc1ccc(/C=C2\SC(=S)N(CCCC(=O)NNC(=O)c3ccccc3O)C2=O)cc1	42*	1	5	-6	-1	2	43*	-32	-22
O=C(NCC(=O)N(Cc1cccs1)C(C(=O)NC1CCCC1)c1cccnc1)c1ccco1 (centres undefined)	-1	-1	-1	-6	1	0	·	·	·
Oc1[nH]c2ccccc2c1N=Nc1nc2ccccc2s1	39*	1	-42	31	2	15	14	-16	33
O=C(CSc1nc(-c2ccccc2)c(-c2ccccc2)[nH]1)N1CCN(S(=O)(=O)c2ccccc2)CC1	+	-1	2	3	-7	2	-3	-5	6
O=[N+]([O-])c1cccc(S(=O)(=O)c2ccc(NCCO)c([N+](=O)[O-])c2)c1	-5	1	-22	-5	-1	0	·	·	·
Cc1c(/C=C2\SC(=O)N(CC(=O)Nc3ccc4c(c3)OCO4)C2=O)c2ccccc2n1C	9	-2	-7	-7	6	3	·	·	·
Cc1cc(/C=C2\C(=N)N3N=C(C(C)C)SC3=NC2=O)c(C)n1Cc1ccccc1	4	-2	5	-4	0	-1	·	·	·
Cc1cc(NC(=O)CCC(=O)N(c2ccccc2)C(C(=O)NCC2CCCO2)c2cccnc2)no1 (centres undefined)	54*	-1	2	-4	3	0	-8	-40	26
CC(C)N(C)Cc1nnnn1CC(=O)N(C)Cc1ccc(F)cc1	3	1	-2	-5	3	-5	·	·	·
Cc1ccc(CN2CCC(CNS(=O)(=O)c3ccc(-c4ccc(=O)[nH]n4)s3)CC2)cc1	-7	-1	-34	-1	-1	1	·	·	·
CC(C)N(C(=O)C[n+]1ccc(/C=N/O)cc1)C(C)C	44*	-1	-10	1	-1	-1	-14	-20	-26
CCCN(C(=O)COC(=O)c1[nH]c(C)c(C(=O)OC)c1C)c1c(N)n(Cc2ccccc2)c(=O)[nH]c1=O	18	0	2	-1	-4	0	·	·	·
O=C(c1ccccc1F)N1CCN(C(=O)C2CC2)CC1	3	-2	-2	-2	0	-1	·	·	·
